Data taken from article PMC7225057 (Journal of molecular biology, 2020).
Substitutions are numbered along the chain they refer to. Residues, ends and D or L forms follow the SMILES beside them. *: point of attachment. FITC = O=C1OC2(c3ccc(O)cc3Oc3cc(O)ccc32)c2ccc(NC(=S)*)cc21; Ahx = NCCCCCC(=O)O

What was measured:
[1] = target: RAMP1-CTR.34–141 WT (PNGase F) (Homo sapiens, UniProt O60894+P30988, N125D/N130D/N73D); assay: FP saturation binding, RAMP1-CTR.34–141 WT, PNGase F; conditions: Figure S8D, 10 nM probe, pH 7.4, N = 3
Outline: (§1)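 RAMP1-CTR ECD fusion WT was expressed in HEK293S GnTI cells, TEV-cleaved to remove MBP, then purified by IMAC/SEC. FP saturation binding at room temperature used 10 nM FITC-peptide probe and titrated receptor. Buffer: HEPES pH 7.4 with BSA, maltose, EDTA, Tween 20. Duplicates, pKD by nonlinear fit.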

RAMP1-CTR.34–141 N130D = target: T1, RAMP1-CTR.34–141 N130D (Homo sapiens, UniProt O60894+P30988, N130D/fusion); assay: FP saturation binding, RAMP1-CTR.34–141 N130D; conditions: Figure S8D; no enzyme; 10 nM probe, pH 7.4; mean ± SEM, N = 3
T1 sequence (P30988 34-141 N130D): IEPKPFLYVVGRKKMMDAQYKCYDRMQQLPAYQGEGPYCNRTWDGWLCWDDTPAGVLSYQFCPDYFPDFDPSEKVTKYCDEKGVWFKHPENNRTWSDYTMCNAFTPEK

[2] = target: T2, RAMP1-CTR.34–141 WT (inactive PNGase F) (Homo sapiens, UniProt O60894+P30988, fusion); assay: FP saturation binding, RAMP1-CTR.34–141 WT, inactive PNGase F; conditions: Figure S8D, 10 nM probe, pH 7.4, mean ± SEM, N = 3
T2 sequence (P30988 34-141): T1 sequence (P30988 34-141 N130D) with D97N
Outline: as §1

[3] = target: T3, CTR.38–141 N130D (CTR ECD; HEK293S GnTI^−, Endo H) (Homo sapiens, UniProt P30988, N130D); assay: FP saturation binding, CTR.38–141 N130D, Endo H; conditions: N130D vs Endo H-treated WT
T3 sequence (P30988 38-141 N130D): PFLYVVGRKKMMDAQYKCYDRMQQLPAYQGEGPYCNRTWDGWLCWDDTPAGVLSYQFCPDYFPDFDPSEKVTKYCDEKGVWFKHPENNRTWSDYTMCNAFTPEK

[4] = target: T4, Glycan-free CTR.38–141 WT (CTR ECD; E. coli) (Homo sapiens, UniProt P30988); assay: FP saturation binding, glycan-free CTR.38–141 WT; conditions: glycan-free vs Endo H-treated WT
T4 sequence (P30988 38-141): T3 sequence (P30988 38-141 N130D) with D93N

[5] = system: glucagon-like peptide 1 receptor (GLP-1R); conditions: cited from earlier work
[6] = system: glucagon-like peptide 1 receptor (GLP-1R); conditions: cited from earlier work; remark: listed apart in the source
[7] = system: IL-7 receptor α unit (IL-7Rα) ectodomain; conditions: cited from earlier work
[8] = system: Pituitary adenylate cyclase activating polypeptide (PACAP) type I (PAC1) receptor; conditions: tunicamycin treatment, binding capacity not altered; cited from earlier work
[9] = system: PTH type 1 receptor (PTH1R); conditions: cited from earlier work
CTR ECD = conditions: isolated ECD; cited from earlier work
CTR = conditions: cited from earlier work

In the case of `CC(C)C[C@H](NC(=O)[C@H](CCCNC(=N)N)NC(=O)[C@@H](NC(=O)[C@H](CC(C)C)NC(=O)[C@H](Cc1ccccc1)NC(=O)[C@H](CC(N)=O)NC(=O)[C@H](C)NC(=O)CCCCCNC(=S)Nc1ccc2c(c1)C(=O)OC21c2ccc(O)cc2Oc2cc(O)ccc21)C(C)C)C(=O)N[C@@H](CCC(N)=O)C(=O)N[C@H](C(=O)N[C@@H](Cc1ccc(O)cc1)C(=O)N1CCC[C@H]1C(=O)N[C@@H](CCCNC(=N)N)C(=O)N[C@H](C(=O)N[C@@H](CC(N)=O)C(=O)N[C@H](C(=O)NCC(=O)N[C@@H](C)C(=O)N[C@@H](CC(N)=O)C(=O)N[C@H](C(=O)N[C@@H](Cc1ccc(O)cc1)C(N)=O)[C@@H](C)O)C(C)C)[C@@H](C)O)[C@@H](C)O` [FITC-AC413(6–25)] ({FITC-Ahx}-ANFLVRLQTYPRTNVGANTY-NH2; N-terminus and C-terminus assumed), the pKD [1] is reported as under 5.0, the pKD (RAMP1-CTR.34–141 N130D) is reported as 5.12 ± 0.07 and the pKD [2] is reported as 6.01 ± 0.03.
In the case of `C[C@@H](O)[C@H](NC(=O)[C@H](CC(N)=O)NC(=O)[C@@H](NC(=O)[C@H](CCCNC(=N)N)NC(=O)[C@@H]1CCCN1C(=O)[C@H](Cc1ccc(O)cc1)NC(=S)Nc1ccc2c(c1)C(=O)OC21c2ccc(O)cc2Oc2cc(O)ccc21)[C@@H](C)O)C(=O)NCC(=O)N[C@@H](CO)C(=O)NCC(=O)N[C@H](C(=O)N1CCC[C@H]1C(N)=O)[C@@H](C)O` [FITC-sCT(22–32)] ({FITC}-YPRTNTGSGTP-NH2), the affinity decrease [3] is reported as “over 5 fold” and the affinity decrease [4] is reported as “over 5 fold”.
In the case of “GLP-1: GLP-1, ligand of glucagon-like peptide 1 receptor”, the “affinity, double mutation of two N-glycosylation sites” value [5] is given as “significantly reduced GLP-1 affinity” and the “signaling potency, double mutation of two N-glycosylation sites” value [6] is given as “significantly reduced GLP-1 affinity and signaling potency”.
For “IL-7: IL-7, ligand of IL-7 receptor α unit”, the “association rate with N-glycosylated receptor” value [7] is given as “accelerated association rate” and the “effect of N-glycosylation on binding affinity” value [7] is given as “significantly increased IL-7 binding affinity”.
In the case of PACAP-27, the “affinity decrease by tunicamycin” value [8] is given as 30 fold.
In the case of PTH: PTH, ligand of PTH type 1 receptor, the “binding affinity, N161D mutation” value ([9]; N161D mutation of PTH1R) is listed as “did not change the binding affinity for PTH” and the “binding affinity after tunicamycin” value ([9]; human PTH1R expressed in mammalian cells, tunicamycin treatment) is listed as “no changes in PTH binding affinity”.
In the case of calcitonin, the “binding affinity enhancement by CTR N-glycosylation” value (CTR ECD) is listed as ~ 10 fold.
In the case of salmon calcitonin, the “affinity vs human calcitonin” value (CTR) is listed as “higher affinity than human calcitonin”.
